# Results from different studies.
# Compare with care: the assays were run in different laboratories.
# Target: Calcium/calmodulin-dependent protein kinase type II subunit beta (CAMK2B, Homo sapiens, UniProt Q13554)
Structure (SMILES),read-out,action,method,concentration,endpoint,value
Cc1ccc(C(=O)NCc2ccsc2)cc1C#Cc1cn(C(C)C)c2ncnc(N)c12,enzyme activity,inhibitor,,1 µM,activity vs control,95%
N#CCCc1ccc2c(c1)-c1[nH]c3ccc([N+](=O)[O-])cc3c1CC(=O)N2,cell-free assay,,,0.5 µM,remaining signal,99.3%
Cc1cc(NC(=O)c2cccc3cc(-c4cccc5[nH]nc(N)c45)ccc23)ccc1F,enzyme activity,inhibitor,,0.1 µM,activity vs control,94%
CCCCN(CCCC)C(=O)CN1C[C@H](c2cc(OC)c3c(c2)OCO3)[C@@H](C(=O)O)[C@@H]1CC(C)(C)CCC,cell-free assay,,competition with immobilised ligand,1 µM,remaining binding,100%
CC(C)(C)c1nc(-c2cccc(NS(=O)(=O)c3c(F)cccc3F)c2F)c(-c2ccnc(N)n2)s1,enzyme activity,inhibitor,radiometric,1 µM,remaining activity,78%
CN1CC(Oc2cnc(C#N)cc2-c2ccn3nc(NC(=O)C4CC4)cc3c2)C1,enzyme activity,inhibitor,,1 µM,inhibition,-1%
Cc1cnc(NC2CCOCC2)nc1-n1cnc(C(=O)NC(CN)c2cc(F)cc(Cl)c2)c1 (stereo not drawn),enzyme activity,inhibitor,radiometric,1 µM,remaining activity,87%
CCN(CC)CCNC(=O)c1c(C)[nH]c(/C=C2\C(=O)Nc3ccc(F)cc32)c1C,enzyme activity,inhibitor,,10 µM,inhibition,91%
COc1cc2ncnc(Nc3ccc(Oc4ccccc4)c(C)c3C)c2cc1OC,enzyme activity,inhibitor,,1 µM,inhibition,12%
C[S+]([O-])c1ccc(-c2nc(-c3ccncc3)c(-c3ccc(F)cc3)[nH]2)cc1 (stereo not drawn),cell-free assay,,,0.5 µM,remaining signal,97.6%
CNC(=O)c1cc(Oc2ccc(NC(=O)Nc3ccc(Cl)c(C(F)(F)F)c3)cc2)ccn1,enzyme activity,inhibitor,,10 µM,inhibition,50%
Cc1nc(Cc2cccc(C(F)(F)F)c2)sc1-c1ccc(C(N)=O)nc1,cell-free assay,,competition with immobilised ligand,1 µM,remaining binding,100%
CCN(CC)c1ccc(C2=NNC(=O)CC2C)cc1[N+](=O)[O-] (stereo not drawn),enzyme activity,inhibitor,,10 µM,remaining activity,96%
CO[C@@H](C)c1c(Nc2ccc([C@H](N(C)C(=O)C3CCS(=O)(=O)CC3)C(F)(F)F)cc2)cnc2cc(Cl)nn12,cell-free assay,,competition with immobilised ligand,1 µM,remaining binding,94%
O=C1Nc2ccc(Cl)cc2C1=Cc1cc(Cl)c(O)c(Cl)c1,cell-free assay,,,0.5 µM,remaining signal,92%
O=C(NCc1ncc(C(F)(F)F)cc1Cl)c1ccc2c(c1)C1(CCS(=O)(=O)CC1)[C@@H](C1CC1)N2S(=O)(=O)c1ccc(F)cc1,cell-free assay,,competition with immobilised ligand,1 µM,remaining binding,92%
O=C(Nc1cnn(-c2csc(C(=O)NC3COC3)c2)c1)Nc1c(F)cccc1Cl,enzyme activity,inhibitor,,5 µM,remaining activity,99.1%
Cc1ccc(C(=O)Nc2ccc(CN3CCN(C)CC3)c(C(F)(F)F)c2)cc1C#Cc1cnc2cccnn12,enzyme activity,inhibitor,,23.5 nM,remaining activity,97%
CC/C(=N\NC(=O)NCc1cccc(O)c1)c1ccc(O)c(C)c1O,enzyme activity,inhibitor,,0.1 µM,inhibition,-4%
COc1cc(Cl)c(C(=O)N[C@@H](CN[C@H]2CC[C@@H](N)CC2)Cc2ccc(C#N)cc2)cc1-c1ccc(CN[C@H](C)c2ccc(C)cc2)o1,enzyme activity,inhibitor,,1 µM,remaining activity,94%
O=C1NC(=O)c2cc(Nc3ccc(F)cc3)c(Nc3ccc(F)cc3)cc21,cell-free assay,,,0.5 µM,remaining signal,98.7%
Cc1cc(-n2nc(Cc3cc(F)cc(C(F)(F)F)c3)nc2C)ccc1C(N)=O,cell-free assay,,competition with immobilised ligand,1 µM,remaining binding,100%
CCCOc1ccc(OC)c(F)c1C(=O)c1ccc(C(=O)N[C@@H]2CNC[C@H]2NC(=O)c2ccc3[nH]ncc3c2)cc1,enzyme activity,inhibitor,,10 µM,remaining activity,53%
Cc1ccc(Nc2nccc(N(C)c3ccc4c(C)n(C)nc4c3)n2)cc1S(N)(=O)=O,enzyme activity,inhibitor,,0.3 µM,inhibition,15%
Cc1noc([C@H]2C[C@@H](c3ccc(C(F)(F)F)cc3)CN(C(=O)N3CCS(=O)(=O)C3)C2)n1,cell-free assay,,competition with immobilised ligand,1 µM,remaining binding,100%
Clc1ccc(Nc2nnc(Cc3ccncc3)c3ccccc23)cc1,cell-free assay,,,0.5 µM,remaining signal,109%
C[C@@H]1CN(c2cc(-c3nn(C)c4ccc(OC5(C)CC5)cc34)ncn2)C[C@H](C)O1,cell-free assay,,competition with immobilised ligand,1 µM,remaining binding,96%
c1ccc(CNc2nc(N3CCOc4ccccc43)nc3c2CCCC3)cc1,target engagement in cells,inhibitor,chemoproteomics,20 mM,inhibition,12.7%
O=C(O)[C@H]1[C@H](Cn2nnc3ccccc3c2=O)CC[C@@H]1C(=O)c1ccc(OCCC2CCOCC2)cc1,cell-free assay,,competition with immobilised ligand,1 µM,remaining binding,100%
CCN(CC)CCNC(=O)c1c(C)[nH]c(/C=C2\C(=O)Nc3ccc(Cl)cc32)c1C,enzyme activity,inhibitor,,0.5 µM,remaining activity,27.3%
